Assay outcomes (PubChem BioAssay)
SENP7 inh – SENP7 protease inhibition | Q9BQF6 | recombinant SENP7, Z-RLRGG-aminoluciferin luminescence, 40 min | inhibition, % at 5 µM | 330,000 compounds, 1.5% hits | AID 434973;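 active = inhibition above about 50% at the single test dose, limit read from the data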
Target sequence (Q9BQF6 706-1050 limits assumed): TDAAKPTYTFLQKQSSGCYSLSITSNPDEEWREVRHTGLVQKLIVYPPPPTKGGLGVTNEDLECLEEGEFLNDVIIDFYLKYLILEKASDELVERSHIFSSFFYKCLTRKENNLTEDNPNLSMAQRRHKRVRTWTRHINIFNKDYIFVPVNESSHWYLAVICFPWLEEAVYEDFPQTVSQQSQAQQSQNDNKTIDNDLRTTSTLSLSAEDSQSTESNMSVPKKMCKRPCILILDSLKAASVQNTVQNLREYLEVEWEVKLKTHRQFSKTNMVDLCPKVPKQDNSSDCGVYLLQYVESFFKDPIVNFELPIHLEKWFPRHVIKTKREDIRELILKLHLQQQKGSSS
SENP1 inh – SENP1 (human) catalytic domain inhibition; AID 624204; recombinant SENP1 catalytic domain, CyPet-SUMO1-YPet FRET cleavage; 360,000 compounds, 0.21% hits; inhibition, % at 10 µM; Q9P0U3;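 active = inhibition at least 30% at 10 µM, raw YFP signal under a set limit, fluorescence ratio 0.5 to 1.5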
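Assay system: hSENP1 catalytic domain, recombinant. Amount: SENP1 enzyme, 20 pM final. Schedule: 50 min reaction, RT, dark. Technique: FRET, CFP and YFP emission. Control set: no-enzyme wells low, DMSO-plus-enzyme wells high control.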
SENP6 inh – inhibitors of human SENP6 protease; Q9GZR1; Recombinant SENP6 catalytic domain, aminoluciferin luminescence; inhibition, % at 10 µM; 330,000 compounds, 1.8% hits;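 active = inhibition above about 50% at the single tested dose, limit read from the data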
SENP8 block-1 – blocks human SENP8 cleavage of Nedd8 substrate; Q96LD8; recombinant SENP8, Nedd8 substrate fluorescence; inhibition, % at 20 µM; 360,000 compounds, 0.64% hits; AID 602440; in the data active = inhibition mostly above about 40%, no sharp cut-off; inactive = mostly below about 27%
Target sequence (Q96LD8 whole entry, looked up): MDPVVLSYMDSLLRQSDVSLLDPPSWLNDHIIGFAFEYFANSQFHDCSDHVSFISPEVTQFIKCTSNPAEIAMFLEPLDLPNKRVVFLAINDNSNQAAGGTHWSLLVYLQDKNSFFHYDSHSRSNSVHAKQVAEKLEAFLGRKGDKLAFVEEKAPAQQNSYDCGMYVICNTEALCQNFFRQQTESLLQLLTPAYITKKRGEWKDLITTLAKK
SENP8 block-2 – inhibitors of human SENP8 protease; Q96LD8; purified SENP8, Z-RLRGG-aminoluciferin cleavage, luminescence; inhibition, % at 10 µM; 330,000 compounds, 1.2% hits; in the data active = inhibition above about 50%
SENP8 conf – human SENP8 inhibition, confirmed | shares compounds with SENP7 inh | Recombinant SENP8, Z-RLRGG-aminoluciferin luminescence, 60 min | inhibition, % at 12.5 µM | 6,200 compounds, 40% hits | AID 488912;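 active = mean inhibition across replicates above about 50%, limit read from the data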
SENP6 confirm – human SENP6 inhibition, confirmed; shares compounds with SENP7 inh; recombinant SENP6, Z-RLRGG-aminoluciferin luminescence; inhibition, % at 12.5 µM; 6,200 compounds, 58% hits; AID 488915
SENP7 confirm – human SENP7 inhibition, confirmed; 6,200 compounds, 69% hits; inhibition, % at 12.5 µM; AID 488917; recombinant SENP7, Z-RLRGG-aminoluciferin luminescence, 40 min; shares compounds with SENP7 inh
Casp3 SENP sel – inhibits human caspase-3 in SENP selectivity test; shares compounds with SENP7 inh; purified caspase-3, Z-DEVD-aminoluciferin luminescence, 60 min; inhibition, % at 12.5 µM; 6,200 compounds, 60% hits; AID 488918;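 active = mean inhibition above about 50%, limit read from the data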
SENP luc ctr – interferes with luciferase luminescence in SENP counter-screen; Pre-incubated SENP8/Z-RLRGG-aminoluciferin, luciferase luminescence interference; inhibition, % at 12.5 µM; 6,200 compounds, 39% hits; shares compounds with SENP7 inh;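 active = mean inhibition above about 50% when retested at one dose, limit read from the data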
A number is an active result; n = inactive; x = no result given. In the library only some 2.5% were active in any assay of this set; here they are far more common.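 The calls were made as follows, unless noted: active = mean inhibition above about 50% in the one-dose retest (limit read from the data); inactive = the rest.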

SMILES	SENP7 inh	SENP1 inh	SENP6 inh	SENP8 block-1	SENP8 block-2	SENP8 conf	SENP6 confirm	SENP7 confirm	Casp3 SENP sel	SENP luc ctr
CN(c1ccc(C(=O)NCCc2ccccc2)cc1)S(C)(=O)=O	55	n	n	n	n	n	n	56	69	n
O=[N+]([O-])c1cc(Cl)ccc1N1CCCC1	n	n	n	n	n	x	x	x	x	x
CCOc1ccc(C2=CC(=O)C[C@H](c3ccc(OC)cc3)C2)cc1	n	n	n	n	n	x	x	x	x	x
O=C(CC1C(=O)NC2CCCCC2N1C(=O)c1ccc(F)cc1)Nc1ccccc1 (stereo not drawn)	n	n	n	n	n	x	x	x	x	x
COc1ccc(C(C)NC(=O)Cc2cccs2)cc1OC (stereo not drawn)	n	n	n	n	n	x	x	x	x	x
CCO/C=C1/C(=O)N(c2ccc(OC)cc2)C(=O)c2ccccc21	n	n	62.6	n	n	n	70.2	n	n	n
Cc1cc(OCC(=O)NC(C)c2ccccc2)ccc1[N+](=O)[O-] (stereo not drawn)	n	n	n	n	n	x	x	x	x	x
Cc1nc(Nc2ccc3c(c2)OCO3)c2oc3ccccc3c2n1	n	n	n	n	n	x	x	x	x	x
CCc1ccc(/C=N\NC(=O)c2ccc(Br)o2)s1	n	n	54.9	n	n	n	n	76.0	67.2	53.7
CSc1nc2ccc(NC(=O)c3ccc(=O)[nH]c3)cc2s1	n	n	n	n	n	x	x	x	x	x
COc1ccc(C(=O)/C=C/Nc2cc(C)ccn2)cc1	95	n	95	n	95	n	99	103	96	n
CC(C)[C@H](NS(=O)(=O)c1ccccc1)C(=O)OCc1cc([N+](=O)[O-])cc2c1OCOC2	x	n	x	n	x	x	x	x	x	x
CCS(=O)(=O)c1ccc(N=Nc2ccc(O)c3ncccc23)c(OC)c1	n	n	n	n	n	x	x	x	x	x
O=C(CCC(=O)OCCCC(F)(F)C(F)(F)F)Nc1ccccc1	99	n	n	n	n	n	n	n	n	n
COc1ccc(C(=O)Nc2ccc(N3CCOCC3)cc2)cc1OC	88.9	n	89.2	n	81.9	57.8	85.8	96.9	95.1	n
Cc1ccc(-c2nc3cc(N)ccc3o2)c(C)c1	66.5	n	82.8	n	69.4	57.8	73.0	92.4	54.6	n
O=c1c2ccccc2sn1-c1ccc(Cl)cc1	x	n	x	n	x	x	x	x	x	x
Cc1ccccc1N=C1Nc2ccccc2CS1	80	n	86	n	74	n	79	95	79	n
O=C(Nc1ccccc1)C(=O)c1c[nH]c2ccccc12	97	n	93	n	89	86	90	100	85	n
CCc1ccc(C(=O)c2cc3ccc(O)cc3oc2=O)cc1	n	n	60	n	n	66	62	84	71	66
O=C(NCC1CCCO1)c1coc2nc3ccccc3nc12 (stereo not drawn)	n	n	n	n	n	x	x	x	x	x
OCCN1CCN(c2ncnc3c2ncn3[C@H]2CN(Cc3cccnc3)C[C@@H](CO)O2)CC1	x	n	x	n	x	x	x	x	x	x
Cc1cccc(Nc2nc(-c3ccc(F)c(C)c3)cs2)n1	55	n	53	n	n	n	60	76	n	n
C/C(=N\OC(=O)Nc1ccccc1)c1ccc(C)cc1	73	n	67	n	70	82	83	96	79	78
O=C(NNC(=O)c1ccccc1Cl)c1ccc(-n2cncn2)c([N+](=O)[O-])c1	n	n	n	n	n	x	x	x	x	x
SMILES	SENP7 inh	SENP1 inh	SENP6 inh	SENP8 block-1	SENP8 block-2	SENP8 conf	SENP6 confirm	SENP7 confirm	Casp3 SENP sel	SENP luc ctr
Cc1nc(NNC(=O)c2ccc([N+](=O)[O-])cc2)cc(-c2ccccc2)n1	n	n	n	n	n	x	x	x	x	x
CC(=O)Nc1ccc(N=Nc2c(C)[nH]n(C(N)=S)c2=O)cc1	67	n	53	n	70	64	66	93	92	n
Cc1ccc(C(=O)Nc2ccc3c(c2)OCO3)cc1NC(=O)c1ccco1	n	n	n	n	n	x	x	x	x	x
CCCCN1C(=O)C2(NNc3ccccc3O2)c2ccccc21 (stereo not drawn)	n	n	n	n	n	x	x	x	x	x
CCN(CC(=O)Nc1ccc2c(c1)OCCO2)C(=O)/C=C/c1cc(Br)ccc1OC	x	n	x	n	x	x	x	x	x	x
COc1ccc(C(C[N+](=O)[O-])c2c(C)[nH]n(-c3ccccc3)c2=O)cc1 (stereo not drawn)	61	n	65	84	n	n	60	n	n	n
O=C1CSC(=S)N1N=Cc1ccc(Cl)s1	x	n	x	n	x	x	x	x	x	x
N=c1cc(C2(O)CCCCC2)n2c(nc3ccccc32)s1	58	n	62	n	n	n	n	80	62	54
O=C(Nc1nccs1)c1cc2c(s1)CCCCC2	98	n	95	n	95	98	99	102	97	87
CC(C)(C)OC(=O)NCCCCCNC(=O)c1[nH]cnc1C(=O)Nc1ccon1	n	n	n	n	n	x	x	x	x	x
CCn1c(=O)c2sccc2n(Cc2ccc(C)cc2)c1=O	n	n	n	n	n	x	x	x	x	x
Cc1ccccc1C(=O)/C(C#N)=N/Nc1c(C)n(C)n(-c2ccccc2)c1=O	x	n	x	n	x	x	x	x	x	x
CC(=O)Oc1ccc(/C=C2/CCc3ccccc3C2=O)cc1	97	n	97	n	95	96	100	102	94	98
O=C(COC(=O)c1cccs1)c1ccccc1	83	n	90	n	79	78	80	96	89	84
C(=N\Nc1nc(-c2ccccc2)cs1)/c1ccco1	n	n	72	n	54	65	66	87	n	58
Cc1cc2nc(-c3cccnc3SCC(=O)NC(C)C)[nH]c2cc1C	87.4	n	90.3	n	81.8	86.2	85.2	98.1	88.2	n
O=C(Nc1nc(-c2ccccc2)cs1)NC1CCCCC1	n	n	n	n	n	x	x	x	x	x
O=C(CCc1ccccc1)Nc1ccc(NC(=O)c2ccco2)cc1	n	n	n	n	n	x	x	x	x	x
Cc1ccc(SCC(=O)OC(C)C(=O)NCc2ccccc2)cc1 (stereo not drawn)	n	n	n	n	n	x	x	x	x	x
CN(Cc1cnn(C)c1)Cc1nc(Cc2ccccc2Cl)no1	n	n	n	n	n	x	x	x	x	x
CSCCC(NC(=O)c1ccccc1Cl)C(=O)N(C)Cc1cccs1 (stereo not drawn)	n	n	n	n	n	x	x	x	x	x
OCc1nc2c(ccc3ccccc32)[nH]1	n	n	n	n	n	x	x	x	x	x
O=C1OCCC1=CN1CCCCC1	x	n	x	n	x	x	x	x	x	x
COc1cccc(/C=N/Nc2ccc(C(=O)O)cc2)c1O	99	n	99	n	98	99	100	102	98	97
Cc1ccc(NC(=O)c2ccoc2C)cc1C	97	n	92	n	92	n	94	101	96	93
